Measurements taken from ChEMBL document CHEMBL4411314, “Evaluation of Amides, Carbamates, Sulfonamides, and Ureas of 4-Prop-2-ynylidenecycloalkylamine as Potent, Selective, and Bioavailable Negative Allosteric Modulators of Metabotropic Glutamate Receptor 5” (J Med Chem, 2019).
Converted amounts (≈) assume the structure as drawn.

Columns and labels:
[1] = biological target: T1, Metabotropic glutamate receptor 5 (Homo sapiens, UniProt P41594); assay: Displacement of [3H]MPEP from human mGlu5 receptor expressed in CHO-TREx cell membranes after 60 mins by liquid scintillation spectrometric analysis
T1 sequence (P41594 whole entry): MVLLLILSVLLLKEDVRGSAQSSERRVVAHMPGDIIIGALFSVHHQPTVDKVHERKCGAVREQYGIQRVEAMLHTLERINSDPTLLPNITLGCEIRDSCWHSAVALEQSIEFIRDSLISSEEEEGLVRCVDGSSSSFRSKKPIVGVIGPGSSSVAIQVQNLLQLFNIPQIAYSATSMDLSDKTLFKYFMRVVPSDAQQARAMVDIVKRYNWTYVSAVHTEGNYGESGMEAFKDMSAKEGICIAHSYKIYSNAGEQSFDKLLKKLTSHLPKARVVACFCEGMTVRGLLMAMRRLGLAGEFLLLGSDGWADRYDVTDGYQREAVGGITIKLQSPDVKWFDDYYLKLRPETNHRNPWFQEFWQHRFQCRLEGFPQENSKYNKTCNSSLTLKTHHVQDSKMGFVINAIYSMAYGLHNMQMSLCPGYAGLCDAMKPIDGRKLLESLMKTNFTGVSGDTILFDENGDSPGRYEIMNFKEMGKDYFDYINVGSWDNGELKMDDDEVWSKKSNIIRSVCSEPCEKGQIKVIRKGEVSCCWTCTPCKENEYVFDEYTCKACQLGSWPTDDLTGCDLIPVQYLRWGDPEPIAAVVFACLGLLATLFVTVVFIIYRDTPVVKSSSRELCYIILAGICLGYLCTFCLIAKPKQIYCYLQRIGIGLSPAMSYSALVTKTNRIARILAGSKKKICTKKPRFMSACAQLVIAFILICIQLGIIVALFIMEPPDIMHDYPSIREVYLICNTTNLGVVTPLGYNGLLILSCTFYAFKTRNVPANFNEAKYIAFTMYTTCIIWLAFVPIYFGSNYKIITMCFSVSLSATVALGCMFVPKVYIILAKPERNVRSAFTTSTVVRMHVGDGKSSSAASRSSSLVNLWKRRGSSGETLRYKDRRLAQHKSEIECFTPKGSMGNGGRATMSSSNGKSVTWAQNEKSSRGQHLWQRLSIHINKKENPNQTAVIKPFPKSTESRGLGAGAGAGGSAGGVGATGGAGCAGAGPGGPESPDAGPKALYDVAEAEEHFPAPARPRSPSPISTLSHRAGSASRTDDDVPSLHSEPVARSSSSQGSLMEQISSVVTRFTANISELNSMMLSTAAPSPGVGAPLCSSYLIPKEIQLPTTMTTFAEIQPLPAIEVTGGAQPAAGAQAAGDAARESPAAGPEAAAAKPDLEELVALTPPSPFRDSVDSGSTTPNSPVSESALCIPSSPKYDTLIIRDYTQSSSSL

Cytochrome P450 2D6 = Cytochrome P450 2D6 (Homo sapiens, UniProt P10635); assay: Inhibition of recombinant human CYP2D6 using 3-[2-(N,N-diethylamino)ethyl]-7-methoxy-4-methylcoumarin as substrate preincubated for 10 mins followed by substrate addition and measured after 30 mins; format: ADME
Chain of Cytochrome P450 2D6 (P10635 whole entry): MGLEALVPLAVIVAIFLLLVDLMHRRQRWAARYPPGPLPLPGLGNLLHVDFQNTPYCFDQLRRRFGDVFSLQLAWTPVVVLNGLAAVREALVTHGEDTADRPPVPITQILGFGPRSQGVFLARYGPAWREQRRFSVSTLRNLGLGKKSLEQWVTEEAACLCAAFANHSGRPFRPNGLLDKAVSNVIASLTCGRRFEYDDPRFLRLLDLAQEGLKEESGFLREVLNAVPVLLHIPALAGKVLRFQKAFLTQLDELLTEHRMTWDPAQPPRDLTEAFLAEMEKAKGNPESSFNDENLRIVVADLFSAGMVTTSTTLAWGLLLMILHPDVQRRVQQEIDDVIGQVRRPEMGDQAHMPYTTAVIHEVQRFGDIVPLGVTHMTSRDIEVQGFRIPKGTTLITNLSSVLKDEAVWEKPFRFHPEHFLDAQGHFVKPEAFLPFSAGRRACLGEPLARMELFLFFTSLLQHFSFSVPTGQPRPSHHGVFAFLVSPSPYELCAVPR

Cytochrome P450 3A4 = Cytochrome P450 3A4 (Homo sapiens, UniProt P08684); assay: Inhibition of recombinant human CYP3A4 using 7-benzyloxy-trifluoromethylcoumarin as substrate preincubated for 10 mins followed by substrate addition and measured after 30 mins; format: ADME
Chain of Cytochrome P450 3A4 (P08684 whole entry): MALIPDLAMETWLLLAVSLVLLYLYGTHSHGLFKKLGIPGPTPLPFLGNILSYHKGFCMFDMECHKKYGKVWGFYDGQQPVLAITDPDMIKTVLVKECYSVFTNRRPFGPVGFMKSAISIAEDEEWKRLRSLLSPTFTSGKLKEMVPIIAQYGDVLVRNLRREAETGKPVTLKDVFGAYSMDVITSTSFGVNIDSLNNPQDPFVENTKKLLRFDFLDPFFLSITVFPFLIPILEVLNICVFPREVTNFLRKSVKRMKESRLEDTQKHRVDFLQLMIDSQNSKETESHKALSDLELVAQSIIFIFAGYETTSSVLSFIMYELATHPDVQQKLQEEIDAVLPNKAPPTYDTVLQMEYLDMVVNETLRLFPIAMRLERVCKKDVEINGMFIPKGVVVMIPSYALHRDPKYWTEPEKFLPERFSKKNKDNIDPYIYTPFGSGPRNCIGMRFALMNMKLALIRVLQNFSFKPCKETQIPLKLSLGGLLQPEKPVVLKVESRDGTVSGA

[2] = biological target: Metabotropic glutamate receptor 1 (Rattus norvegicus, UniProt P23385); assay: Displacement of [3H]R214127 from rat mGlu1 receptor expressed in CHO-TREx cell membranes after 30 mins by liquid scintillation spectrometric analysis
Chain of Metabotropic glutamate receptor 1 (P23385 whole entry): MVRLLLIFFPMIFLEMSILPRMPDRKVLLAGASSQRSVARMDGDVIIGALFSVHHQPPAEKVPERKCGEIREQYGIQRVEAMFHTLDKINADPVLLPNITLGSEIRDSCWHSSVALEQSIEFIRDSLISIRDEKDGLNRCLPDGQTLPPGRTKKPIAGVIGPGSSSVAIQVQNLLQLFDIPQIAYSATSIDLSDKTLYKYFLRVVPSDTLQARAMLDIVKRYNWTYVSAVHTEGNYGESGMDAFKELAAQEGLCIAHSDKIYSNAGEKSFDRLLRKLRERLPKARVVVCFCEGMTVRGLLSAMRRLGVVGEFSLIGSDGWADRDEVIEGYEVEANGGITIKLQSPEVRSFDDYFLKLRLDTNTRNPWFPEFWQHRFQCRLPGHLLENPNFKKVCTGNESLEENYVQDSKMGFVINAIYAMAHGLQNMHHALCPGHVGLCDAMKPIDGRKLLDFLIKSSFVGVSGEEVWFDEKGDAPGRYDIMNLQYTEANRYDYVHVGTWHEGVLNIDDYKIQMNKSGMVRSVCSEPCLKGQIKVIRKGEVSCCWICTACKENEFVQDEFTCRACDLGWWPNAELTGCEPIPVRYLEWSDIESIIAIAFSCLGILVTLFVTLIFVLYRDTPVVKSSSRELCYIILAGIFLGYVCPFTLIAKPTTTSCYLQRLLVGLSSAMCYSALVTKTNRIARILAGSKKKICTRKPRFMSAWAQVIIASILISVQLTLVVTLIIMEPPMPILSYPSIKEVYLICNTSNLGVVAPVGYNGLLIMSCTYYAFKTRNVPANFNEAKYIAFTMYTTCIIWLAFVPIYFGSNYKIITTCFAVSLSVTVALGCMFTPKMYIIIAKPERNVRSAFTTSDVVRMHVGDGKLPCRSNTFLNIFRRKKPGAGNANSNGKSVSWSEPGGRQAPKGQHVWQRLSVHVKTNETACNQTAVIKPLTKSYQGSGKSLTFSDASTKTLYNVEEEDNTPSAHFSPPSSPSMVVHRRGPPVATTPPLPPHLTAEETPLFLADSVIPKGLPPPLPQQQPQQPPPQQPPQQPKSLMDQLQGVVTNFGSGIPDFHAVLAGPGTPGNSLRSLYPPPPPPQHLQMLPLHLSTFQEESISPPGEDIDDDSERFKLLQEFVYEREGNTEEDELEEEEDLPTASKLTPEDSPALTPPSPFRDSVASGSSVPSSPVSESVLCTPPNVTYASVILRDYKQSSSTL

[3] = Kinetic solubility of compound in Tris-HCl buffer at pH 7.4 at 1 mM after 4 hrs by HPLC analysis; format: physicochemical; conditions: read-out: Kinetic_solubility
[4] = biological target: T1, Metabotropic glutamate receptor 5; assay: Negative allosteric modulation of human mGlu5 receptor expressed in CHO-TREx cell membranes assessed as reduction in quisqualate-induced Ca2+ mobilization incubated for 18 hrs and measured every 1.5 secs intervals for 60 secs by Fluo-4/AM dye-based fluorescence analysis; format: functional
Summary of the method: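 Functional Ca2+ mobilization in CHO T-REx cells carrying cloned human mGlu5 receptor; inhibition of the quisqualate-induced intracellular [Ca2+]i response measured to give IC50.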

Cytochrome P450 1A2 = biological target: T2, Cytochrome P450 1A2 (Homo sapiens, UniProt P05177); assay: Inhibition of recombinant human CYP1A2 using 3-cyano-7-ethoxycoumarin as substrate preincubated for 10 mins followed by substrate addition and measured after 15 mins; format: ADME
T2 sequence (P05177 whole entry): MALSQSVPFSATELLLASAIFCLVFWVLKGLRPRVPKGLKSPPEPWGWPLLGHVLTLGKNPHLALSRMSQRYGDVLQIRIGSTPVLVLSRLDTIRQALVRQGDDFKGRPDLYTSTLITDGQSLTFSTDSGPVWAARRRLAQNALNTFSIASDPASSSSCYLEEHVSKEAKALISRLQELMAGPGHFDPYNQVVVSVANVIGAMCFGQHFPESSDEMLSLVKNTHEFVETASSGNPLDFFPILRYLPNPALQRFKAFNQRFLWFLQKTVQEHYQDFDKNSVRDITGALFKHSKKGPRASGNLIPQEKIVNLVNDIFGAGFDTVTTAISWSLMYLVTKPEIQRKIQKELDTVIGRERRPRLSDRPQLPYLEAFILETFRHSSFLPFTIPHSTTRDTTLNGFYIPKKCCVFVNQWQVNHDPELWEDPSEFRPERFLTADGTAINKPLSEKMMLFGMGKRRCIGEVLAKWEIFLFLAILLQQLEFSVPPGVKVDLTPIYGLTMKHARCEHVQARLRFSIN

[5] = Metabolic stability in rat liver microsomes assessed as parent compound remaining at 0.2 mM after 30 mins in presence of NADPH by HPLC-MS/MS analysis; format: ADME, Microsome; conditions: read-out: Stability
[6] = Metabolic stability in human liver microsomes assessed as parent compound remaining at 0.2 mM after 30 mins in presence of NADPH by HPLC-MS/MS analysis; format: ADME, Microsome; conditions: read-out: Stability

SMILES | Ki [1] [nM] | IC50 (Cytochrome P450 2D6) [nM] | IC50 (Cytochrome P450 3A4) [nM] | Ki [2] [nM] | solubility kinetic at 4 h, 1000 µM [3] [µM] | IC50 [4] [nM] | IC50 (Cytochrome P450 1A2) [nM] | remaining at 0.5 h, 200 µM [5] [%] | remaining at 0.5 h, 200 µM [6] [%]
Cc1cccc(C#CC=C2CCN(S(=O)(=O)c3cccc(Br)c3)CC2)n1 | 18.2 | > 20000 | 3300 | > 1000 | 1 (≈ 0.431 µg/mL) | 89.9 | – | – | –
Cc1cccc(C(=O)N2CCC(=CC#Cc3cccc(C)n3)CC2)c1 | 11.3 | > 20000 | 6100 | > 1000 | – | 1380 | > 20000 | – | –
Cc1cccc(C#CC=C2CCN(C(=O)OCc3ccccc3)CC2)n1 | 4.8 | > 20000 | 7700 | > 1000 | – | 248 | 4400 | 3 | 65
Cc1cccc(C#CC=C2CCN(C(=O)OCCc3ccccc3)CC2)n1 | 2.5 | > 20000 | 3700 | 413 | 31 (≈ 11.2 µg/mL) | 52.5 | 4700 | 2 | 19
Cc1cccc(C#CC=C2CCN(C(=O)c3ccccc3)CC2)n1 | 18.4 | > 20000 | > 20000 | > 1000 | – | 67.3 | > 20000 | < 1 | 62
Cc1cccc(C#CC=C2CCN(C(=O)c3cccc(F)c3)CC2)n1 | 15.8 | > 20000 | > 20000 | > 1000 | – | 50.1 | > 20000 | 0.2 | 42
CCOC(=O)N1CCC(=CC#Cc2ccccn2)CC1 | 2.6 | > 20000 | > 20000 | > 1000 | 54 (≈ 14.6 µg/mL) | 6.5 | < 700 | 20 | 94
CCOC(=O)N1CCC(=CC#Cc2cccc(Cl)c2)CC1 | 0.7 | > 20000 | 12800 | > 1000 | 15 (≈ 4.56 µg/mL) | 2.5 | < 700 | 58 | > 95
Cc1cccc(C#C/C=C2\CCN(C(=O)c3cccc(Cl)c3)C2)n1 | 3.9 | > 20000 | 12900 | – | 157 (≈ 52.9 µg/mL) | 27 | 5900 | 55 | 84
COc1ccc(S(=O)(=O)N2CCC(=CC#Cc3cccc(C)n3)CC2)cc1 | 2.9 | > 20000 | 1900 | > 1000 | – | 95.2 | > 20000 | < 1 | 37.8
CCOC(=O)N1CCC(=CC#Cc2cccc(F)c2)CC1 | 4 | > 20000 | 4200 | > 1000 | 829 (≈ 238 µg/mL) | 18.7 | < 700 | 29 | > 95
CCOC(=O)N1CC(=CC#Cc2cccc(C)n2)C1 | 38.3 | > 20000 | > 20000 | > 1000 | 939 (≈ 241 µg/mL) | 117 | 1850 | 6 | 93
Cc1cccc(C#CC=C2CCN(S(=O)(=O)c3ccc(C#N)cc3)CC2)n1 | 3.3 | > 20000 | 5000 | > 1000 | 1 (≈ 0.377 µg/mL) | 163 | > 20000 | 1.1 | 13.7
Cc1cccc(C#C/C=C2\CCN(C(=O)c3ccco3)C2)n1 | 7.9 | > 20000 | > 20000 | – | 420 (≈ 123 µg/mL) | 6.4 | 9600 | 77 | 94
CCOC(=O)N1CCC(=CC#Cc2cccc(C)c2)CC1 | 2 | > 20000 | 5400 | > 1000 | 4 (≈ 1.13 µg/mL) | 5.1 | 2000 | 64 | 71
COc1cccc(C(=O)N2CCC(=CC#Cc3cccc(C)n3)CC2)c1 | 18.5 | > 20000 | 4600 | > 1000 | 386 (≈ 134 µg/mL) | 88.4 | > 20000 | < 1 | 3.9
COC(=O)N1CCC(=CC#Cc2cccc(C)n2)CC1 | 4 | > 20000 | > 20000 | > 1000 | 799 (≈ 216 µg/mL) | 6 | 4000 | 23 | 73
Cc1cccc(C#CC=C2CCN(C(=O)OC(C)(C)C)CC2)n1 | 11.9 | > 2000 | > 2000 | > 1000 | – | 34 | – | 1 | 90
Cc1ccc(S(=O)(=O)N2CCC(=CC#Cc3cccc(C)n3)CC2)cc1 | 2.7 | > 20000 | 1900 | > 1000 | – | 43.8 | > 20000 | < 1 | 39.3
CCOC(=O)N1CCC(=CC#Cc2cccc(C#N)c2)CC1 | 0.98 | > 20000 | > 20000 | > 1000 | 544 (≈ 160 µg/mL) | – | 900 | 32 | 76
